Experimental data: ChEMBL document CHEMBL3808312, “Bioactive Constituents of Glycyrrhiza uralensis (Licorice): Discovery of the Effective Components of a Traditional Herbal Medicine” (J Nat Prod, 2016)
pIC50: −log10 of the molar value. Calls of active or inactive are those of the source. The rule behind the calls is not given here.

How the values were obtained:
HepG2 [1] = experiment: Cytotoxicity against human HepG2 cells assessed as reduction in cell viability after 24 hrs by MTS assay; assay type: functional, cell-based; conditions: HepG2, 24 h
How it was run: (§1)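 Cells seeded at 5 × 10^3/well and cultured overnight, then exposed to compounds for 24 h. Viability read by MTS. Media: SW480 in RPMI1640, A549 in DMEM, MCF7 in MEM. […] Irinotecan positive control.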

SW480 [2] = experiment: Cytotoxicity against human SW480 cells assessed as reduction in cell viability after 24 hrs by MTS assay; assay type: functional, cell-based; conditions: SW480, 24 h; how it was run: as §1
A549 = experiment: Cytotoxicity against human A549 cells assessed as reduction in cell viability after 24 hrs by MTS assay; assay type: functional, cell-based; conditions: A549, 24 h; how it was run: as §1
MCF7 = experiment: Cytotoxicity against human MCF7 cells assessed as reduction in cell viability after 24 hrs by MTS assay; assay type: functional, cell-based; conditions: MCF7, 24 h; how it was run: as §1
RAW264.7 [3] = experiment: Antiinflammatory activity in mouse RAW264.7 cells assessed as inhibition of LPS-induced nitric oxide production at 10 uM after 24 hrs by Griess assay; assay type: functional
How it was run: (§2)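 RAW264.7 cells plated at 1.2 × 10^5/well in RPMI1640 and co-treated with compound and 1 μg/mL LPS for 24 h. Nitrite in medium read with Griess reagent (sulfanilamide/naphthylethylenediamine, phosphoric acid) after 15 min at 37 °C, absorbance 540 nm. […] Curcumin positive control.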

RAW264.7 [4] = experiment: Antiinflammatory activity in mouse RAW264.7 cells assessed as inhibition of LPS-induced nitric oxide production after 24 hrs by Griess assay; assay type: functional, cell-based; conditions: RAW264.7, 24 h; how it was run: as §2
RAW264.7 [5] = experiment: Antiinflammatory activity in mouse RAW264.7 cells assessed as inhibition of LPS-induced nitric oxide production at 20 uM after 24 hrs by Griess assay; assay type: functional; conditions: RAW264.7, 24 h; how it was run: as §2
Influenza A virus = experiment: Antiviral activity against Influenza A virus A/WSN/33(H1N1) infected in MDCK cells at 100 uM preincubated with virus for 15 mins followed by cells addition measured at 36 hrs post infection; assay type: functional, A/WSN/1933(H1N1)
How it was run: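 MDCK canine kidney cells grown in DMEM and infected with influenza A/WSN/33 (H1N1). Compounds screened at 100 μM. Oseltamivir phosphate served as the positive control.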

[6] = biological target: T1, Tyrosine-protein phosphatase non-receptor type 1 (Homo sapiens) (UniProt P18031); experiment: Inhibition of recombinant human PTP1B assessed as hydrolysis of p-nitrophenyl phosphate at 25 uM after 30 mins relative to control
T1 sequence (whole entry): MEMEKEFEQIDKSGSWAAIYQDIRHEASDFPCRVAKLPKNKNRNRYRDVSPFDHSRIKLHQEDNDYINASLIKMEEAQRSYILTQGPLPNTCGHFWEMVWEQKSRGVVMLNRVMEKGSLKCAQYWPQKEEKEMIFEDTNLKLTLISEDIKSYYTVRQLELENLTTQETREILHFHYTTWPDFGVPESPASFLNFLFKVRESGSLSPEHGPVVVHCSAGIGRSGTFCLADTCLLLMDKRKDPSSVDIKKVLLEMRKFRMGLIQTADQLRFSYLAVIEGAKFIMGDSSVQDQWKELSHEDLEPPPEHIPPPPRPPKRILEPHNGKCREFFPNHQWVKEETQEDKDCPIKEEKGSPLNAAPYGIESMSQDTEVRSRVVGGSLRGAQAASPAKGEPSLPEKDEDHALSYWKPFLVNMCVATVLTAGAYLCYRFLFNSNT

[7] = biological target: T2, Tyrosine-protein phosphatase non-receptor type 1 (Homo sapiens, UniProt P18031); experiment: Inhibition of recombinant human PTP1B assessed as hydrolysis of p-nitrophenyl phosphate
T2 sequence (P18031 whole entry): T1 sequence (whole entry)

MDCK = experiment: Cytotoxicity against MDCK cells after 36 hrs; assay type: cell-based, Canis lupus familiaris; conditions: dog
Acetylcholinesterase = Acetylcholinesterase (Homo sapiens, UniProt P22303); experiment: Inhibition AChE (unknown origin) using ATCI as substrate assessed as hydrolysis of ATCI at 25 uM measured every 1 min for 10 times
Acetylcholinesterase, sequence (P22303 whole entry): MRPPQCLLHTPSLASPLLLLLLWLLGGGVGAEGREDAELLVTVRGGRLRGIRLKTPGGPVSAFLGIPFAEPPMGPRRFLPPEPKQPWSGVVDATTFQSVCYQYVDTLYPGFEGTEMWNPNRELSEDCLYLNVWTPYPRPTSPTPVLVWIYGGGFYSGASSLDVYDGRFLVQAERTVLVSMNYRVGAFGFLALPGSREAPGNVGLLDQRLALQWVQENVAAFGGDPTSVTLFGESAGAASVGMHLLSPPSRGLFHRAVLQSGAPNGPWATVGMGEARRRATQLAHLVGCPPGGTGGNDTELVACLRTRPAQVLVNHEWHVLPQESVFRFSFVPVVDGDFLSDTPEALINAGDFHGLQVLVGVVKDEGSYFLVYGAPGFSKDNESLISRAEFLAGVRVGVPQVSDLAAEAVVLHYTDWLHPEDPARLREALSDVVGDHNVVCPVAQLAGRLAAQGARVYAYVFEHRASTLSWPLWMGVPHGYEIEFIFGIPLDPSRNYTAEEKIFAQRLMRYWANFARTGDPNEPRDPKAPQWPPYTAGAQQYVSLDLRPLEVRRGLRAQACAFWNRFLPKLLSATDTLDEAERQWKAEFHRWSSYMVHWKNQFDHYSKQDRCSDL
How it was run: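 Commercial AChE (added as 0.025 U/mL solution) in Tris-HCl (30 mM, pH 8.0) with DTNB (added as 0.26 mM) and ATCI substrate (added as 0.2 mM); 200 μL mixture at room temperature. Thiocholine release read at 405 nm every min, 10 reads; linear slope taken as rate. Screening at 25 μM; galanthamine positive control.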

[8] = biological target: T3, Nuclear factor erythroid 2-related factor 2 (Homo sapiens) (UniProt Q16236); experiment: Activation of NRF2 transcription in human HepG2C8 cells at 10 uM after 6 hrs by luciferase reporter gene assay relative to control; assay type: cell-based
T3 sequence (whole entry): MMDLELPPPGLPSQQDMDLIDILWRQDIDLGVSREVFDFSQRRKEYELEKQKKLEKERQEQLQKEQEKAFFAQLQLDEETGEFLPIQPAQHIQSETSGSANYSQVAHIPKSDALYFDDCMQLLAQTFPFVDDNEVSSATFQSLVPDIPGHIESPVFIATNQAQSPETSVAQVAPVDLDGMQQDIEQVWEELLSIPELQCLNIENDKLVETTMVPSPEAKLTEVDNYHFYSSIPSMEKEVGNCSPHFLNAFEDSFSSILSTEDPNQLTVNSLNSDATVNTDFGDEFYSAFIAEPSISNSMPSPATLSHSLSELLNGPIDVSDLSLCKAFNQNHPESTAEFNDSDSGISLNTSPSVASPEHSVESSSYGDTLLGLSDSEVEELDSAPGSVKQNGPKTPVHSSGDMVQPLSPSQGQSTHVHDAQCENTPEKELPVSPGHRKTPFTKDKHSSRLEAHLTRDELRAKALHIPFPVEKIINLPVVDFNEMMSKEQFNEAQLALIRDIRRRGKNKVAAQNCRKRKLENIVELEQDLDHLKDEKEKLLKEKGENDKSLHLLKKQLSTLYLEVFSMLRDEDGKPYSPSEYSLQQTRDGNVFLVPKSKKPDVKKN
How it was run: (§3)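 Luciferase reporter in HepG2C8 cells, which are HepG2 stably transfected with an Nrf2 luciferase reporter and grown in MEM. Screened at 10 μM, with dose-response over 2.5−40 μM. Activity expressed as fold of control. tBHQ positive control.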

HepG2 [9] = experiment: Toxicity in human HepG2 cells at 20 to 40 uM; assay type: cell-based; conditions: hepg2, 40 µM
[10] = biological target: T3, Nuclear factor erythroid 2-related factor 2 (Homo sapiens); experiment: Activation of NRF2 transcription in human HepG2C8 cells after 6 hrs by luciferase reporter gene assay; assay type: cell-based; how it was run: as §3
SW480 [11] = experiment: Inhibition of NFkappaB transcription in human SW480 cells at 10 uM by luciferase reporter gene assay; assay type: cell-based
How it was run: (§4)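 SW480 cells (RPMI1640) stably transfected with an NF-κB luciferase reporter. […] MG132 positive control.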

SW480 [12] = experiment: (§5) Inhibition of NFkappaB transcription in human SW480 cells at by luciferase reporter gene assay; assay type: cell-based; how it was run: as §4
[13] = as §5; assay type: cell-based; how it was run: as §4
[14] = biological target: T3, Nuclear factor erythroid 2-related factor 2 (Homo sapiens); experiment: Inhibition of NRF2 transcription in human HepG2C8 cells at 10 uM after 6 hrs by luciferase reporter gene assay relative to control; assay type: cell-based; how it was run: as §3

For `CCc1c2c(nc3ccc(OC(=O)N4CCC(N5CCCCC5)CC4)cc13)-c1cc3c(c(=O)n1C2)COC(=O)[C@]3(O)CC` [IRINOTECAN], the pIC50 (HepG2 [1]) was 6.05, the pIC50 (SW480 [2]) was 5.85 and the pIC50 (A549) was 6.10. It also gave a pIC50 (MCF7) of 6.30.
In the case of `COc1cc(/C=C/C(=O)CC(=O)/C=C/c2ccc(O)c(OC)c2)ccc1O` [CURCUMIN], the inhibition at 10 µM (RAW264.7 [3]; RAW264.7, 24 h) was 12%, the pIC50 (RAW264.7 [4]) was 4.72 and the inhibition at 20 µM (RAW264.7 [5]) was 53%.
For `COc1cc2oc(-c3ccc(O)cc3O)cc2c(OC)c1CC=C(C)C`, the inhibition (RAW264.7 [3]) was “inactive”, the Activity (Influenza A virus) was >30% and the inhibition [6] was > 90%.
Molecule `CC(C)=CCc1cc(-c2coc3cc(O)c(CC=C(C)C)c(O)c3c2=O)cc(O)c1O` has a pIC50 (HepG2 [1]) of 5.36, a pIC50 (SW480 [2]) of 5.19 and a pIC50 (A549) of 5.19. The pIC50 [7] was 5.52, the Activity (MDCK) was “Toxic” and the pIC50 (MCF7) was 5.18. For the same molecule, the inhibition [6] was > 95%.
Work on `CC(C)=CCc1c(O)ccc(-c2coc3cc(O)c(CC=C(C)C)c(O)c3c2=O)c1O` yielded a pIC50 (HepG2 [1]) of 5.96, a pIC50 (SW480 [2]) of 5.19 and a pIC50 (A549) of 5.15. For the same molecule, the pIC50 [7] was 6.40, the inhibition (Acetylcholinesterase) was 71% and the Activity (MDCK) was “Toxic”. The pIC50 (MCF7) was 5.22 and the inhibition [6] was > 95%.
With `CC(C)=CCc1c(O)cc2occ(-c3ccc(O)cc3O)c(=O)c2c1O` [UNCINANONE A] the fold change (FC) [8] was 6.68, the Activity (HepG2 [9]) was “Toxic” and the Activity (Influenza A virus) was >30%. For the same molecule, the Activity [10] was “Dose-dependent effect”.
Work on `COc1c(-c2ccc(O)cc2)oc2cc(O)c(CC=C(C)C)c(O)c2c1=O` yielded a pIC50 (HepG2 [1]) of 4.97, a pIC50 (SW480 [2]) of 4.79 and a pIC50 (A549) of 4.64. For the same molecule, the pIC50 (MCF7) was 5.14 and the inhibition [6] was 52%.
In the case of `COc1cc2c(c(OC)c1CC=C(C)C)C1c3ccc(O)cc3OC1(O)CO2` (configuration not stated), the inhibition (SW480 [11]) was > 30%, the inhibition (SW480 [12]) was “Dose-dependent effect” and the pIC50 [13] was 4.61.
In the case of `COc1c2c(cc3c1CCC(C)(C)O3)OC[C@@H](c1ccc(O)c(CCC(C)(C)O)c1O)C2`, the inhibition [14] was 76%.
In the case of `COc1cc(O)cc2c1[C@@H]1Oc3c(ccc4c3C=CC(C)(C)O4)[C@@H]1CO2`, the inhibition (SW480 [11]) was > 30%, the inhibition (SW480 [12]) was “Dose-dependent effect” and the pIC50 [13] was 4.59.
With `COc1c(CC=C(C)C)c(O)cc2oc(-c3ccc(O)cc3O)cc12` [LICOCOUMARONE] the inhibition (SW480 [11]) was > 30%, the pIC50 (RAW264.7 [4]) was 5.07 and the Activity (Influenza A virus) was >30%. The inhibition [6] was > 90%, the inhibition (SW480 [12]) was “Dose-dependent effect” and the pIC50 [13] was 5.29.
